Experimental data from ChEMBL document CHEMBL1144630, “Indole derivatives as potent inhibitors of 5-lipoxygenase: design, synthesis, biological evaluation, and molecular modeling” (Bioorg Med Chem Lett, 2007).

How the values were obtained:
[1] = biological target: T1, Polyunsaturated fatty acid 5-lipoxygenase (Rattus norvegicus) (UniProt P12527); settings: at 5 µM
T1 sequence (whole entry): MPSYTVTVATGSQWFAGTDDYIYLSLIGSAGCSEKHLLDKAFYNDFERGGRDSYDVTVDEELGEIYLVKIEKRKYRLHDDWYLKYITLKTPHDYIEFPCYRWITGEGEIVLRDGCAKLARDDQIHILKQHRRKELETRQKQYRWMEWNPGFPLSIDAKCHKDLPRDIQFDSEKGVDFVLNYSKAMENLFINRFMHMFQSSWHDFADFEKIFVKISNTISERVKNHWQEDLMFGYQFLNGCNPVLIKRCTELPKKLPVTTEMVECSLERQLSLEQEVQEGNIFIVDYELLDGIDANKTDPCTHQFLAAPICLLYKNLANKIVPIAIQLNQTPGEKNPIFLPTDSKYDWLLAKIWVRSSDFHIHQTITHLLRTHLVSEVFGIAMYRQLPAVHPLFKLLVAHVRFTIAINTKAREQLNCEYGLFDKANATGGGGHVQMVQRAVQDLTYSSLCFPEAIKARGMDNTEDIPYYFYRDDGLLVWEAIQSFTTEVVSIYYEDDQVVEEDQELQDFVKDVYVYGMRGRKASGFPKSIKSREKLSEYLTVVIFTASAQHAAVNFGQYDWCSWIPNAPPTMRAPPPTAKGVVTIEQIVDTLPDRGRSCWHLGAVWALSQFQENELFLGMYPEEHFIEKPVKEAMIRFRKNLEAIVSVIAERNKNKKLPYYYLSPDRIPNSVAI

[2] = biological target: T2, Polyunsaturated fatty acid 5-lipoxygenase (Rattus norvegicus, UniProt P12527); assay: Inhibition of 5-LOX in rat peritoneal leukocytes; type: cell-based
T2 sequence (P12527 whole entry): T1 sequence (whole entry)
Procedure, shortened: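 Cell-based 5-LOX assay in rat peritoneal leukocytes, quantified with a commercial kit. Selected compounds went on to concentration–response testing to derive IC50. Values are means of three determinations, each within 10% of the mean.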

Structure (SMILES) | inhibition [1] [%] | IC50 [2] [µM]
COc1ccc2c(c1)c(CCCC(=O)N1CCN(C(=O)OC(C)(C)C)CC1)c(C)n2Cc1ccccc1 | 51.5 | 
COc1ccc2c(c1)c(CCCC(=O)N1CCOCC1)c(C)n2C(=O)c1ccc(Cl)cc1 | 70.2 | 2.25
COC1(c2cc(F)cc(OCCc3c[nH]c4ccccc34)c2)CCOCC1 | 64.2 | 2.38
COc1ccc2c(c1)c(CCCC(=O)N1CCNCC1)c(C)n2Cc1ccccc1 | 64.6 | 
COc1ccc2c(c1)c(CCCC(=O)N1CCOCC1)c(C)n2Cc1ccccc1 | 54.2 | 
CS(=O)(=O)N1CCN(C(=O)CCCc2cn(Cc3ccccc3)c3ccccc23)CC1 | 23.9 | 
COc1ccc2[nH]c(C)c(CCCC(=O)N3CCOCC3)c2c1 | 72.9 | 3.16
O=C(Cc1cn(C(=O)c2ccc(Cl)cc2)c2ccccc12)N1CCOCC1 | 22.4 | 
O=C(Cc1c[nH]c2ccccc12)N1CCOCC1 | 15.9 | 
Cc1[nH]c2ccc(Cl)cc2c1CCCC(=O)N1CCOCC1 | 71.3 | 1.33
O=C(Cc1cn(C(=O)c2ccccc2)c2ccccc12)N1CCOCC1 | 21 | 
O=C(CCc1cn(C(=O)c2ccccc2)c2ccccc12)N1CCOCC1 | 23.4 | 
Cc1c(CCCC(=O)N2CCOCC2)c2cc(Cl)ccc2n1Cc1ccc(Cl)cc1 | 37.9 | 
CC(C)(C)OC(=O)N1CCN(C(=O)CCCc2cn(Cc3ccccc3)c3ccccc23)CC1 | 38.2 | 
CC(c1cc2ccccc2s1)N(O)C(N)=O (stereo not drawn) | 86.9 | 
Cc1c(CCCC(=O)N2CCOCC2)c2cc(Cl)ccc2n1Cc1ccccc1 | 80.2 | 0.95
CC(C)(C)OC(=O)N1CCN(C(=O)CCCc2c[nH]c3ccccc23)CC1 | 84.1 | 0.74
O=C(CCc1c[nH]c2ccccc12)N1CCOCC1 | 33 | 
O=C(CCc1cn(C(=O)c2ccc(Cl)cc2)c2ccccc12)N1CCOCC1 | 26 | 
COc1ccc2c(c1)c(CCCOc1cc(F)cc(C3(OC)CCOCC3)c1)c(C)n2Cc1ccccc1 | 46.5 | 
COC1(c2cc(F)cc(OCCc3cn(Cc4ccccc4)c4ccccc34)c2)CCOCC1 | 31.8 | 
COc1ccc2[nH]c(C)c(CCCC(=O)N3CCN(C(=O)OC(C)(C)C)CC3)c2c1 | 71.2 | 
O=C(CCCc1c[nH]c2ccccc12)N1CCOCC1 | 62.3 | 2.06

Next, values leading:

inhibition [1] [%] | IC50 [2] [µM] | Structure (SMILES)
26.4 |  | COc1ccc2c(c1)c(CCCC(=O)N1CCOCC1)c(C)n2Cc1ccc(C)cc1
41.4 |  | O=C(Cc1cn(Cc2ccccc2)c2ccccc12)N1CCOCC1
33.9 |  | Cc1ccc(Cn2cc(CCCC(=O)N3CCOCC3)c3ccccc32)cc1
26.7 |  | O=C(CCCc1cn(Cc2ccc(Cl)c(Cl)c2)c2ccccc12)N1CCOCC1
32.4 |  | O=C(CCCc1cn(C(=O)c2ccc(Cl)cc2)c2ccccc12)N1CCOCC1
58.2 |  | O=C(CCCc1cn(C(=O)c2ccccc2)c2ccccc12)N1CCOCC1
81.9 | 0.87 | O=C(Cc1cn(Cc2ccc(Cl)c(Cl)c2)c2ccccc12)N1CCOCC1
38.5 |  | O=C(CCc1cn(Cc2ccc(Cl)c(Cl)c2)c2ccccc12)N1CCOCC1
63.8 | 3.17 | O=C(CCc1cn(Cc2ccccc2)c2ccccc12)N1CCOCC1
55.2 |  | Cc1ccc(Cn2cc(CCC(=O)N3CCOCC3)c3ccccc32)cc1
34.6 |  | Cc1ccc(Cn2cc(CC(=O)N3CCOCC3)c3ccccc32)cc1
95.4 | 0.85 | O=C(CCCc1cn(Cc2ccccc2)c2ccccc12)N1CCNCC1
25.8 | 74 | O=C(CCCc1cn(Cc2ccccc2)c2ccccc12)N1CCOCC1
41.6 |  | c1ccc(Cn2cc(CCCCN3CCOCC3)c3ccccc32)cc1
